Test results from ChEMBL document CHEMBL1148981, “A phthalide with in vitro growth inhibitory activity from an oidiodendron strain” (J Nat Prod, 2004).

Columns and labels:
SNB-75 = test: Cytotoxicity against human SNB75 cells; type: functional
How it was run: (§1)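 Growth inhibition read as GI50. Lines were run at one of two sites. At Cetek, cells grew in ATCC-recommended media and viability was read as CellTiter Blue resazurin reduction by fluorescence at 530/590. At NCI DTP, cells grew in RPMI 1640 with 5% FBS and 2 mM L-glutamine, and viability was read by TCA fixation and sulforhodamine B total-protein staining.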

BT-549 = test: Cytotoxicity against human BT549 cells; type: functional; how it was run: as §1
K562 = test: Cytotoxicity against human K562 cells; type: functional; how it was run: as §1
MDA-MB-435 = test: Cytotoxicity against human MDA-MB-435 cells; type: functional; how it was run: as §1
OVCAR-5 = test: Cytotoxicity against human OVCAR5 cells; type: functional; how it was run: as §1
SK-MEL-28 = test: Cytotoxicity against human SK-MEL-28 cells; type: functional; how it was run: as §1
MCF7 = test: Cytotoxicity against human MCF7 cells; type: functional; how it was run: as §1
M14 = test: Cytotoxicity against human M14 cells; type: functional; how it was run: as §1
RPMI-8226 = test: Cytotoxicity against human RPMI8226 cells; type: functional; how it was run: as §1
[1] = molecular target: T1, RAC-alpha serine/threonine-protein kinase (Homo sapiens, UniProt P31749); test: Inhibition of sulfhydryl-labeled human recombinant Akt1 expressed in baculovirus by affinity capillary electrophoresis assay
T1 sequence (P31749 whole entry): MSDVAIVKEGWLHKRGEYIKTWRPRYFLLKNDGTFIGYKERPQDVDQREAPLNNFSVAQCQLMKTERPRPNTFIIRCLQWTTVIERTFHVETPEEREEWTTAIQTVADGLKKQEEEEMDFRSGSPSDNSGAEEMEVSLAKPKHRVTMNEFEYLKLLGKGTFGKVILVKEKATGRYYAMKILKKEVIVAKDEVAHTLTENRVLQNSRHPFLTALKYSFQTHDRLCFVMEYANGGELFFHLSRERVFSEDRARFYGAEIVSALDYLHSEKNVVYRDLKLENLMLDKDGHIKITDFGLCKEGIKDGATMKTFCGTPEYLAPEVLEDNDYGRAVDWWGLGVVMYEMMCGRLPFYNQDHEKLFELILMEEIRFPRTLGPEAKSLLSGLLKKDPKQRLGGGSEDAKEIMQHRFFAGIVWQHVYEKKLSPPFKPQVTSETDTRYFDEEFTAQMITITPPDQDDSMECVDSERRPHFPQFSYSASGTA
How it was run: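 Baculovirus-expressed human Akt1 was buffer-exchanged into 30 mM HEPES pH 7.5 with 0.1% Chaps and 150 mM NaCl. It was labeled with Fluorescein-5-EX succinimidyl ester (dye:protein 5:1) for 2 h on ice, quenched with β-mercaptoethanol and stored in 50% glycerol at -20 °C. Compound was titrated against labeled Akt1 by affinity capillary electrophoresis. IC50 is the mean of three experiments with SEM.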

U-251 = test: Cytotoxicity against human U251 cells; type: functional; how it was run: as §1
Jurkat = test: Cytotoxicity against human Jurkat cells; type: functional; how it was run: as §1
U-937 = test: Cytotoxicity against human U937 cells; type: functional; how it was run: as §1
[2] = molecular target: T1, RAC-alpha serine/threonine-protein kinase; test: Inhibition of sulfhydryl-labeled human recombinant Akt1 expressed in baculovirus assessed as phosphorylation of recombinant Bad protein by Western blotting
How it was run: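 Active recombinant Akt1 (50 nM final) was preincubated 5 min at room temperature with test agent in DMSO (1.4% final) in assay dilution buffer. Soluble Bad (1.2 µM final) and Mg-ATP solution were then added, followed by 30 min at 30 °C with agitation. Read-out was SDS-PAGE, PVDF transfer, anti-phospho-Bad (Ser112) with HRP secondary, chemiluminescence and densitometry. IC50 is the mean of three experiments.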

OVCAR-3 = test: Cytotoxicity against human OVCAR-3 cells; type: functional; how it was run: as §1
NCI-H23 = test: Cytotoxicity against human NCI-H23 cells; type: functional; how it was run: as §1
EKVX = test: Cytotoxicity against human EKVX cells; type: functional; how it was run: as §1
OVCAR-8 = test: Cytotoxicity against human OVCAR8 cells; type: functional; how it was run: as §1
HepG2 = test: Cytotoxicity against human HepG2 cells; type: functional; how it was run: as §1

Structure (SMILES): CC1OC(=O)c2cc(O)c(O)c(O)c21 (centres undefined)
- GI50 (SNB-75): 60 µM
- GI50 (BT-549): 24 µM
- GI50 (K562): > 100 µM
- GI50 (MDA-MB-435): 85 µM
- GI50 (OVCAR-5): 74 µM
- GI50 (SK-MEL-28): 37 µM
- GI50 (MCF7): > 100 µM
- GI50 (M14): > 100 µM
- GI50 (RPMI-8226): 67 µM
- IC50 [1]: 19.7 µM
- GI50 (U-251): > 100 µM
- GI50 (Jurkat): 20 µM
- GI50 (U-937): 60 µM
- IC50 [2]: 30.4 µM
- GI50 (OVCAR-3): > 100 µM
- GI50 (NCI-H23): 87 µM
- GI50 (EKVX): > 100 µM
- GI50 (OVCAR-8): 82 µM
- GI50 (HepG2): > 100 µM
